From PubChem BioAssay
The sample as a whole holds a higher share of hits than the screen did.
NOD2-RIPK2 inh: NOD2-RIPK2 binding disruptors in cells, primary screen, fluorescence, CHO cells, BLA complementation; CCF4 ratio; inhibition, % at 4.98 µM; hit rate 0.38% among 360,000; AID 624267, 2012; in the data active = inhibition above about 21%
CHOP inh: inhibitors of CHOP promoter induction, primary screen, cell-based, unfolded protein response, luciferase reporter | CHO-K1 CHOP-promoter luciferase, tunicamycin-induced, 15-18 h | hit rate 3.8% among 220,000 | inhibition, % at 10 µM;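 active = compounds that reduced the stress-induced luciferase reporter signal by more than about 70% of percent inhibition, limit read from the data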
UPR XBP1 act: activators of adaptive XBP1 UPR arm, primary screen, cell-based, CHO-XBP1 luciferase reporter, luminescence, uHTS; IRE1-XBP1 UPR activation; percent of tunicamycin response, DMSO as zero; activation, % at 20 µM; hit rate 0.33% among 330,000;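 active = versus positive control, 20 µM dose yields 30% or more activation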
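Material: CHO cell line with stable XBP1 luciferase reporter; buffer or medium: F12 medium containing 10% fetal bovine serum; compound: single point, 20 µM final compound, 1% DMSO; incubation: 6 h treatment, 37 °C; measured by: glow luminescence from Steady-Glo reagent; evaluation: activation, % of tunicamycin; control set: tunicamycin high, DMSO low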
CHOP UPR activ: activators of apoptotic CHOP UPR arm, primary screen, cell-based, CHO-CHOP luciferase reporter, luminescence, uHTS; activation, % at 10 µM; UPR activation; percent of tunicamycin response over DMSO baseline; hit rate 0.34% among 330,000; AID 449763, 2010;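 active = at 10 µM dose, activation of 40% or more, normalized to positive control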
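Assay system: CHO cells with stable CHOP pathway luciferase reporter; Buffer or medium: F12 plus 10% serum; Times: 16-18 h cell attachment, then 6 h compound exposure, 37 °C; Signal: luciferase luminescence; Read-out basis: percent activation relative to tunicamycin control; Control set: tunicamycin high control, DMSO low control.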
TLR9-MyD88 inh: inhibitors of TLR9-MyD88 association in cells, primary screen, cell-based, CHO, BLA complementation, fluorescence | Toll-like receptor 9 (Homo sapiens) + Myeloid differentiation primary response protein … | CCF4 FRET ratio | inhibition, % at 4.98 µM | hit rate 0.21% among 340,000 | AID 504734, 2011;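 active = inhibition above the mean over all tested compounds plus 3 SD, cut at about 21% in these data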
TLR4-MyD88 BLA: inhibitors of TLR4-MyD88 association in cells, primary screen, cell-based, HeLa CL3-4, BLA complementation, FRET ratio. Toll-like receptor 4 (Homo sapiens) + Myeloid differentiation primary response protein …. HeLa CL3-4 TLR4/MyD88 BLA complementation. inhibition, % at 8.4 µM. hit rate 0.18% among 200,000. AID 861, 2007; in the data active = inhibition above about 25%
A number is an active result; . = inactive; / = not tested or not shown.

SMILES | NOD2-RIPK2 inh | CHOP inh | UPR XBP1 act | CHOP UPR activ | TLR9-MyD88 inh | TLR4-MyD88 BLA
CCCC(=O)N1CCCC1(C)C(=O)NCCc1ccccn1 (stereo not given) | . | / | / | / | / | /
CC(=O)Nc1ccc(Nc2cc(C)nc3c(-c4ccc(Cl)cc4)c(C)nn23)cc1 | . | 84 | . | . | . | .
CCOC1=C2[C@@H](CN(S(=O)(=O)c3ccc(C)cc3)[C@H]2c2cccc3ccccc23)[C@H]2C(=O)N(CC)C(=O)[C@H]2C1 | . | / | / | / | / | /
COc1cc(C2c3[nH]c4ccccc4c3CC3COC(=O)N32)cc(OC)c1O (stereo not given) | . | / | / | / | . | /
C/C=C/CSc1nc2c(c(=O)[nH]c(=O)n2C)n1Cc1ccc(C)cc1 | . | 86.0 | . | . | . | .
NC(=O)COc1ccc(C(=O)/C=C2/C(=O)Nc3ccccc32)cc1 | . | / | . | . | . | /
O=C(NCc1ccc2c(c1)OCO2)c1ccccc1Cl | . | / | . | . | . | /
Cn1c(SCC(=O)c2ccc3c(c2)NC(=O)CO3)nc2ccccc21 | . | 86 | . | . | . | .
COc1ccc2nc(NC(=O)c3sc4nc(C)cc(C)c4c3N)sc2c1 | . | 74 | . | . | . | /
O=C(C1CCCCC1)N1C[C@@H](n2cc(-c3ccc(F)cc3)nn2)[C@H](O)C[C@@H]1c1ccc(Cl)cc1 | . | / | / | / | . | /
COc1ccc(CCNc2ncnc3sccc23)cc1OC | . | 70.3 | . | . | . | .
Cc1ccccc1N1C(=O)C(Cl)=C(N2CCCCCC2)C1=O | . | 80 | . | . | . | .
COC(=O)c1c(NC(=O)Cc2ccccc2)sc2c1CC(C)(C)NC2(C)C | . | / | . | . | . | /
NC(=O)c1ncn([C@@H]2O[C@H](CNCc3cccn3-c3ccncc3)[C@@H](O)[C@H]2O)n1 | . | / | / | / | . | /
COc1ccc(NC(=O)Nc2ccccc2OC)cc1 | . | . | . | . | . | .
CC(=O)c1sc(NC(=O)COc2c(C)cc(Cl)cc2C)nc1C | / | 83 | . | . | / | .
N#C/C(=C\c1cccn1S(=O)(=O)c1ccccc1)S(=O)(=O)c1ccc(F)cc1 | . | / | / | / | / | /
Cc1[nH]c(C)c2c(=O)n(Cc3ccc(Cl)cc3)ncc12 | . | . | . | . | . | /
COC(=O)C1=C(C)N(Cc2ccccc2)C(=NCC(C)C)N[C@H]1c1cccc(C(F)(F)F)c1 | . | / | . | . | . | /
Cc1ccccc1C(=O)Nc1ccccc1N1CCCCC1 | . | 88 | . | . | . | .
O=C1CCCCC1(c1ccccc1)c1ccccc1 | . | / | / | / | . | /
CC(C)CCSc1nc2c(c(=O)[nH]c(=O)n2C)n1CCc1ccccc1 | . | 88.3 | . | . | . | .
C=CCSc1n[nH]c2nc3c(c(=O)n12)C1(CCCC1)Cc1ccccc1-3 | . | 70.6 | . | . | . | .
CCOC(=O)C1CCCCN1C(=O)CCc1c(C)nc2cc(-c3ccccc3)nn2c1C (stereo not given) | . | 73 | . | . | . | .
O=C(CCCn1c(=O)c2ccccc2n(CC(=O)NCc2ccco2)c1=O)NCc1ccco1 | . | 73 | . | . | . | .
SMILES | NOD2-RIPK2 inh | CHOP inh | UPR XBP1 act | CHOP UPR activ | TLR9-MyD88 inh | TLR4-MyD88 BLA
Cc1ccc(-c2nc(N/N=C/c3ccncc3)c3ccccc3n2)cc1 | . | 81.5 | . | . | . | .
CCC1CCCCN1S(=O)(=O)c1ccc(C(=O)Nc2nnc(C3CC3)o2)cc1 (stereo not given) | . | / | . | . | . | /
Cc1cc(C)c2nc(-c3ccccn3)cc(C(=O)NCCc3ccc(S(N)(=O)=O)cc3)c2c1 | . | 89.4 | . | . | . | .
O=C1c2cccc3c(N4CCCCC4)ccc(c23)C(=O)N1c1ccccn1 | . | . | . | . | . | .
CC(C)(C)NC(=O)Cn1cc(C#N)c2cc(Br)ccc21 | . | 79 | . | . | . | .
Cc1cc(NC(=O)C2CC(c3cccc(Br)c3)=NO2)no1 (stereo not given) | . | 73 | . | . | . | .
CCCOc1ccc(CNC(=S)NCc2ccc(OC(C)C)cc2)cc1 | . | 82.1 | . | . | . | .
CCOC(=O)c1c(NC(=O)COc2cccc3c2CCN(CC)C3=O)sc2c1CCC2 | . | 78 | . | . | . | .
COc1ccc(-c2csc(NC(=O)Nc3ccccc3)n2)cc1 | . | / | . | . | . | /
CC1Cc2ccccc2N1C(=O)CSc1nnc(Cn2nnc3ccccc32)n1C (stereo not given) | . | 72 | . | . | . | .
O=C(CSc1nc(-c2ccccc2)c(-c2ccccc2)o1)Nc1nncs1 | . | 72 | . | . | . | .
O=C(CSc1nc2ccccc2[nH]1)Nc1nc(-c2ccc(Br)cc2)cs1 | . | 77 | . | . | . | .
CCOC(=O)c1cnc(SC)nc1Sc1ccccc1 | . | 74.5 | . | . | . | .
Cc1cc(C)cc(-n2nnnc2SCC(=O)Nc2nc(-c3ccc(F)cc3)cs2)c1 | . | 89 | . | . | . | .
OC(COC(c1ccccc1)c1ccccc1)CN1CCN(c2ccccn2)CC1 (stereo not given) | . | . | . | . | . | .
CC(=O)N1CCN(C(=O)c2cccc(S(=O)(=O)N3CCN(c4ccccc4)CC3)c2)CC1 | . | / | . | . | . | /
COc1ccc(Cl)cc1NC(=O)c1cc(-c2ccccc2O)n[nH]1 | . | . | . | . | . | .
COc1ccc(OC)c(/C(O)=C/C(=O)C(=O)Nc2ccccc2OC)c1 | . | 75 | . | . | . | .
COc1ccc(/C=N/NC(=O)C(=O)/C=C2\NC3(CCCC3)Cc3ccccc32)cc1 | . | . | . | . | . | .
CCn1c(=O)c(C(=O)Nc2ncccc2C)c(O)c2ccccc21 | . | . | . | . | . | .
Cc1cccc(N2CCN(C(c3cccs3)c3nnnn3C(C)(C)C)CC2)c1C (stereo not given) | . | 77.4 | . | . | . | .
COc1ccc(-c2csc(C(NC(C)=O)c3ccccc3)n2)cc1 (stereo not given) | . | / | / | / | / | /
COc1ccc(C(NC(=O)C2CCN(CCCOc3ccccc3)CC2)c2cccs2)cc1 (stereo not given) | . | / | / | / | / | /
CCN(CC)c1ccc2c(C)cc(=O)oc2c1 | . | / | . | . | . | /
O=[N+]([O-])c1ccccc1/C=C/C=N/n1c(-c2ccc(Cl)cc2)n[nH]c1=S | . | 81.7 | . | . | . | .
COC(=O)C[C@H]1C[C@@H]2c3cc(NC(=O)NC4CCCC4)ccc3O[C@@H]2[C@@H](CO)O1 | . | / | / | / | . | /
CO/N=C/NC(=O)N1OC[C@@H]2COc3ccc4ccccc4c3[C@@H]21 | . | . | . | . | . | .
CCOc1ccc(N2CCc3c(C)nc(SC)nc32)cc1 | . | 95.9 | . | . | . | .
Cc1ccc(S(=O)(=O)/N=C2\C=C(Nc3ccc(O)cc3)C(=O)c3ccccc32)cc1 | . | / | . | . | . | /
Cc1ccc2[nH]c3c(N4CCc5ccccc5C4)ncnc3c2c1 | . | 74 | . | . | . | .
